pKi: −log10 of the molar value. Active and inactive are the calls of the source. No cut-off for these calls is given here. Bounds are passed on as bounds.

The target of one assay is T1, Low molecular weight phosphotyrosine protein phosphatase (Bos taurus) (UniProt P11064).
T1 sequence (whole entry): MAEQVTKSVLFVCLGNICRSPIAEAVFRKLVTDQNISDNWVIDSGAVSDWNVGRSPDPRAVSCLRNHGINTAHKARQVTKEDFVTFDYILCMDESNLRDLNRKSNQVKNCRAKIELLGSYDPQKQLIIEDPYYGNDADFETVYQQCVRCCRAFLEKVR
Kind of assay: (§1) Inhibition of bovine low molecular weight PTP expressed in Escherichia coli […] cells. The essentials:
(§2)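 Enzyme held at 10 nM; p-nitrophenyl phosphate substrate at five final concentrations (0.4, 0.8, 1.2, 1.6, 2.0 mM) against four to five inhibitor concentrations; inhibitors kept as 100 mM DMSO stocks. Run at 37 °C in 40 mM sodium acetate pH 5.0, 150 mM NaCl, 1 mM TCEP. p-Nitrophenolate release read at 405 nm; competitive Ki derived.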
On to `O=C(O)CC(O)c1nc2ccccc2[nH]1` (centres undefined), for which the result was inactive.
Still for that read-out and setting: to `O=[N+]([O-])c1ccc(C2=Nn3c(nnc3-c3ccccc3)SC2)cc1` belongs “inactive”.
Same read-out and setting: to `Cc1ccc2nc(-c3cccnc3)cc(C(=O)Nc3ccc(CC(=O)O)cc3)c2c1` belongs “inactive”; to `CS(=O)(=O)N1CCCC(C(=O)NCc2ccccc2Cl)C1` (centres undefined), “inactive”; to `O=C(O)C1CCN(S(=O)(=O)c2cccc3nsnc23)CC1`, “inactive”.
Consider `O=C(O)c1ccc2c(c1)C1C=CCC1C(C(=O)O)N2` (centres undefined), for which the outcome was inactive.
The same measure, in the same setting: under `CS(=O)(=O)N1CCN(C2=C(Cl)C(=O)c3ccccc3C2=O)CC1` stands “inactive”.
The same measure, in the same setting: under `Cc1cc(C(=S)N2CCOCC2)c(C)n1-c1ccc(C(=O)O)cc1` stands “inactive”.
For the compound `O=C(O)C1CC(=O)N(C2CCCCCC2)C1` (centres undefined), the outcome was inactive.
Same read-out and setting: to `O=C(O)C1CCC(CNCc2ccncc2)CC1` (centres undefined) belongs “inactive”.
Still for that read-out and setting: under `O=C(O)c1ccc2c(c1)c1c3n2CCNC3CCC1` (centres undefined) stands “inactive”; under `COc1ccc(CN2CCN(S(C)(=O)=O)CC2)cc1OC`, “inactive”.
Turning to `Cc1cc[n+](CCCS(=O)(=O)O)c2ccccc12`, the result was inactive.
Same read-out and setting: to `CCCOc1ccc(N2C(=O)CC(N3CCC(C(=O)O)CC3)C2=O)cc1` (centres undefined) belongs “inactive”; to `Cc1ccc(N2C(=O)CC(N3CCC(C(=O)O)CC3)C2=O)cc1` (centres undefined), “inactive”.
The same measure, in the same setting: under `O=C(O)COc1ccc2c(c1)C(=O)CC1(CCCCC1)O2` stands “inactive”.
In the case of `O=C(O)C1CSC(c2cc(Br)ccc2O)N1` (centres undefined), the outcome was inactive.
On the same count and under the same terms, under `O=C(O)c1ccc(C2(c3ccc(C(=O)O)cc3)OC(=O)c3ccccc32)cc1` stands “inactive”.

Another assay deals with T2, Low molecular weight phosphotyrosine protein phosphatase (Bos taurus, UniProt P11064).
T2 sequence (P11064 whole entry): T1 sequence (whole entry)
Described as §1. The essentials:
as §2
`O=C(O)c1ccc(C2Nc3c(F)cc(F)cc3C3C=CCC32)cc1` (centres undefined): the negative logarithm of the Ki (pKi) (usually the negative decadic logarithm of the Ki, by convention in mol/L) was 3.04.
On the same count and under the same terms, to `Cn1c(=O)oc2cc(S(=O)(=O)N3CCC(C(=O)O)CC3)ccc21` belongs less than 3.00; to `O=C(O)CCC(=O)N1N=C(c2ccccc2)CC1c1ccccc1F` (centres undefined), less than 3.00; to `O=C(O)c1ccc(-n2nc(C(F)(F)F)c3c2CCCC3)cc1`, less than 3.00.
For `O=C(O)CCC(=O)N1CCc2cc(S(=O)(=O)NCc3cccs3)ccc21`, the pKi was less than 3.00.
Still for that read-out and setting: under `O=C1N=C(Cc2cccn2-c2ccc(C(=O)O)cc2)C(=O)N1` stands 4.96; under `O=C(O)c1ccc2c(c1)C1C=CCC1C(c1ccccc1)N2` (centres undefined), less than 3.00; under `O=C(O)c1ccc2[nH]c3c(c2c1)CCCC3`, less than 3.00.
The same measure, in the same setting: under `O=C(O)Cc1ccc(C2C(=O)C3SC=CC3NC2=S)cc1` (centres undefined) stands 3.06.
`O=C(O)c1ccc2c(c1)C1C=CCC1C(c1cccnc1)N2` (centres undefined) gave a pKi of less than 3.00.
Still for that read-out and setting: to `O=C(O)c1ccc2c(c1)C1C=CCC1C(c1ccccc1C(F)(F)F)N2` (centres undefined) belongs 4.30; to `CCn1c2c(c3cc(C(=O)O)ccc31)CCCC2=O`, 3.21; to `CCn1c2ccc(CC(=O)O)cc2c2cc(CC(=O)O)ccc21`, 3.77.
The same measure, in the same setting: under `O=C(O)c1ccc2[nH]c3c(c2c1)CSCC3` stands 3.62; under `O=C(O)c1ccc2c(c1)C1C=CCC1C(c1cccc(Br)c1)N2` (centres undefined), 5.05; under `O=C(O)Cc1ccc2c(c1)[nH]c1ccc(Br)cc12`, 4.22.
